The target of assay [1] is T1, Nitric oxide synthase 3 (Bos taurus, UniProt P29473).
T1 sequence (P29473 whole entry): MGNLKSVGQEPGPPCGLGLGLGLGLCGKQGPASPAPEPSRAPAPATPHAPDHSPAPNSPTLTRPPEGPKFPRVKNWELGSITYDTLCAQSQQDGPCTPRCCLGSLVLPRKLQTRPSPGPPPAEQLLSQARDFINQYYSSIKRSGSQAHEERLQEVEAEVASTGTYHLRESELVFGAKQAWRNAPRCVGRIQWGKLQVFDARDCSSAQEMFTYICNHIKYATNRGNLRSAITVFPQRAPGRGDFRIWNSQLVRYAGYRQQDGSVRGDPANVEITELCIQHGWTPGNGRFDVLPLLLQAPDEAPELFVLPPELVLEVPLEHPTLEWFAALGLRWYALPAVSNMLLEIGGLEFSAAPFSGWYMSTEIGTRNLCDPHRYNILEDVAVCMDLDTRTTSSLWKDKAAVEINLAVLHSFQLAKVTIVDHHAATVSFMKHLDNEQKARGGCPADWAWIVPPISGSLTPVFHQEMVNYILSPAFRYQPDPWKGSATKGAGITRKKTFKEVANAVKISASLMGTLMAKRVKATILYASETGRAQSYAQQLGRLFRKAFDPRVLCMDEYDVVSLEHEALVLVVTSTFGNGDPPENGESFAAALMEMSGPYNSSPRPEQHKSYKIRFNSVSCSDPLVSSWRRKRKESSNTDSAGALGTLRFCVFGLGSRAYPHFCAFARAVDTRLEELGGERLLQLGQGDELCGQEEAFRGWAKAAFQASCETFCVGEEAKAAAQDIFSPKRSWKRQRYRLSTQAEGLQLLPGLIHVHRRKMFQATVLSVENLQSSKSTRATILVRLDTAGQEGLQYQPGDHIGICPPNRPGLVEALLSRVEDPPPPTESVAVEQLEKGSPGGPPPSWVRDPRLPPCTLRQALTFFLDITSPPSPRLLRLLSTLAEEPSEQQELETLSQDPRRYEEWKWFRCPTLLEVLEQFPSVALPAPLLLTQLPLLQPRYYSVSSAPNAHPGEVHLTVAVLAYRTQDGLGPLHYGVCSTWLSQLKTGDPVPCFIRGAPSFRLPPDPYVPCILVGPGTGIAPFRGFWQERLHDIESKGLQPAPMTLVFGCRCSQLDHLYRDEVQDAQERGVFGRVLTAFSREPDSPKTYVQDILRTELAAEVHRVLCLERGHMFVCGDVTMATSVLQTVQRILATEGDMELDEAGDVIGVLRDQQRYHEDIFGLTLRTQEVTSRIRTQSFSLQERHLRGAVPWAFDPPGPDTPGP
The assay is described as follows: Inhibitory activity against endothelial nitric oxide synthase (eNOS).

The target in assay [2] is T2, Nitric oxide synthase 1 (Rattus norvegicus, UniProt P29476). The experiment in a line: Inhibitory activity against neuronal nitric oxide synthase (nNOS); Range is 50-100 uM.
For assay [3], the target named is T3, Nitric oxide synthase, inducible (Mus musculus) (UniProt P29477).
T3 sequence (whole entry): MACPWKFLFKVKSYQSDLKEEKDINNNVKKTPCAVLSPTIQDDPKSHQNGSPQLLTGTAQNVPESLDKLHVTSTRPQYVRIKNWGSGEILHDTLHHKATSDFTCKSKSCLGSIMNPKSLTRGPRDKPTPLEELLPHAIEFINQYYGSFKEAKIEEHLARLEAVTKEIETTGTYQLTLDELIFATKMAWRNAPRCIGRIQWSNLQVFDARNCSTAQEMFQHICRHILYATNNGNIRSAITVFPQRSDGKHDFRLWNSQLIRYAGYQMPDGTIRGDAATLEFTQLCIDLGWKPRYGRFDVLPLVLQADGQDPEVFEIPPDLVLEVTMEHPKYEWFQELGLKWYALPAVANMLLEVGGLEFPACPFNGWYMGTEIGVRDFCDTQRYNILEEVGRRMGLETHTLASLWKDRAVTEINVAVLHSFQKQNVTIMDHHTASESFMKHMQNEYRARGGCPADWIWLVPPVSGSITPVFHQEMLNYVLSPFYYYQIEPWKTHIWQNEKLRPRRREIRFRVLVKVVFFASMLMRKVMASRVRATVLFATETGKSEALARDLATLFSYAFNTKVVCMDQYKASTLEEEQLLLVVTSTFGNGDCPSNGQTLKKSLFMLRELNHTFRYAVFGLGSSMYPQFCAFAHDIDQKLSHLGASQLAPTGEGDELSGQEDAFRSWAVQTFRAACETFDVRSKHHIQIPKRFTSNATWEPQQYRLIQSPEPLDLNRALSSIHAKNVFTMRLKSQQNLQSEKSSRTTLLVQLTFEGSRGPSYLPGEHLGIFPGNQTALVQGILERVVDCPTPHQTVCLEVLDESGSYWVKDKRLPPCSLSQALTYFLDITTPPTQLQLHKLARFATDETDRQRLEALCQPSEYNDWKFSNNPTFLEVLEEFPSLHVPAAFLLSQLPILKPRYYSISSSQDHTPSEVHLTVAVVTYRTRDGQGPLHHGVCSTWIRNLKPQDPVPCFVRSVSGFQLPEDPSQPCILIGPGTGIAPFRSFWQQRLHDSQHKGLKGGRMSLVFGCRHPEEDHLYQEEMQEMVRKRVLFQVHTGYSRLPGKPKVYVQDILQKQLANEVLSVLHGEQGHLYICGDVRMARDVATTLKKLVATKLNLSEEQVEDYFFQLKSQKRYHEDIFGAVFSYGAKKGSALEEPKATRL
The assay is described as follows: Inhibitory activity against inducible nitric oxide synthase (iNOS) at 100 uM. On the set-up: scale not given: the % may be the effect or the level left. In short, it runs like this:
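Single-point screen against murine macrophage iNOS: enzyme residual activity measured at 100 μM inhibitor. NO formation monitored by hemoglobin capture assay with a UV/vis spectrophotometer.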

The target of assay [4] is T2, Nitric oxide synthase 1. The assay is described as follows: Inhibitory activity against neuronal nitric oxide synthase (nNOS).

These results are taken from ChEMBL document CHEMBL1137082, “Potent and selective conformationally restricted neuronal nitric oxide synthase inhibitors” (J Med Chem, 2004).

Where only a bound is given, the exact number is not on record here.

T2 sequence (P29476 whole entry): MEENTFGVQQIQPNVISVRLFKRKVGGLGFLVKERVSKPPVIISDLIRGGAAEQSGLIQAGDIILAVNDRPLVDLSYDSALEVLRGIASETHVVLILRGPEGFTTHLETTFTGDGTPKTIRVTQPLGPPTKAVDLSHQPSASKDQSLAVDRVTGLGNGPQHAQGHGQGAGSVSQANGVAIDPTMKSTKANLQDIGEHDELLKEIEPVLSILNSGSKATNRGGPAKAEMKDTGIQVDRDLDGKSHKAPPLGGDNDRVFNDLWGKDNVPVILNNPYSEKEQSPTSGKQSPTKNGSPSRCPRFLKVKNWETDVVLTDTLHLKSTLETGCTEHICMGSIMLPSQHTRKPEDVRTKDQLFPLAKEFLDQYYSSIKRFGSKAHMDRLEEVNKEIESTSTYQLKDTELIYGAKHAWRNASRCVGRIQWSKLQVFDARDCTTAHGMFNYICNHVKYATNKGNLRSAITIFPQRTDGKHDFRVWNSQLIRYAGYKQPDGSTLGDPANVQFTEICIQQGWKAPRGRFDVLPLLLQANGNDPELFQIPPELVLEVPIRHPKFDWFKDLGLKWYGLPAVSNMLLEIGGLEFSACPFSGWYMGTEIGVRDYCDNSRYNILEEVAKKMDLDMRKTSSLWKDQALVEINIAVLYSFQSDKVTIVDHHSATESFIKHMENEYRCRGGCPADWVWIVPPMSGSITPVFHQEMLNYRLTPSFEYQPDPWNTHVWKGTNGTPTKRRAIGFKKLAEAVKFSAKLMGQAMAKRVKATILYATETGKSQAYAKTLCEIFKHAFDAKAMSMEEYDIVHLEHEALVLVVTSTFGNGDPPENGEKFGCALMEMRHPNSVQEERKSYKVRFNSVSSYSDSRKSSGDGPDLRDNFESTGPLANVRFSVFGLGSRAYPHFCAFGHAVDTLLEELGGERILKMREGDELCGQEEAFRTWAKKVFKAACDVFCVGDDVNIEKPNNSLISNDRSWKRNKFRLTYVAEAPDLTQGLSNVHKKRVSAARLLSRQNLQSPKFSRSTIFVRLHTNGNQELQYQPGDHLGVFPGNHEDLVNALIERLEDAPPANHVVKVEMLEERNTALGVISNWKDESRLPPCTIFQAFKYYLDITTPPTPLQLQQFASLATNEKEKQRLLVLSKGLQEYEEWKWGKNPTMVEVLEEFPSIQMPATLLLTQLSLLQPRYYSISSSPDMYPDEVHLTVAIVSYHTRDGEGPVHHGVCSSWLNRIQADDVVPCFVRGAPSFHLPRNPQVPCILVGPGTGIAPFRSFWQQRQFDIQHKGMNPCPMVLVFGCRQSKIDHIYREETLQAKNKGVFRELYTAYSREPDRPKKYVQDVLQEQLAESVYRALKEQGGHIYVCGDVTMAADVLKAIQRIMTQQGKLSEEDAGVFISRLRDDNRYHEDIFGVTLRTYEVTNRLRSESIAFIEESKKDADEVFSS

As a reminder, the IC50 is the concentration at which inhibition is half-maximal. `NC(=O)[C@H]1CC(N)CN1C(=O)[C@@H](N)CCC/N=C(\N)N[N+](=O)[O-]` (single isomer, unassigned; trans) returned an IC50 in assay [1] greater than 100 µM. Regarding `[N-]=[N+]=N[C@H]1CNC(C(=O)N[C@@H](CCC/N=C(\N)N[N+](=O)[O-])C(N)=O)C1` (single isomer, unassigned), the IC50 was greater than 100 µM in assay [1] and less than 100 µM in assay [2].

`[N-]=[N+]=NC1CN[C@@H](C(=O)N[C@H](CCCNC(=N)N[N+](=O)[O-])C(N)=O)C1` (single isomer, unassigned; trans) yielded an IC50 in assay [1] greater than 100 µM. In assay [3], `NC(=O)[C@@H]1C[C@H](NC(=O)[C@@H](N)CCC/N=C(\N)N[N+](=O)[O-])CN1` showed an Activity of 95%. Consider `N=C(NCCC[C@H](NC(=O)[C@H]1CC(N)CN1)C(N)=O)N[N+](=O)[O-]` (single isomer, unassigned; cis), for which the IC50 is greater than 100 µM in assay [1] and less than 100 µM in assay [2]. Turning to `NC(=O)C1CC(N)CN1C(=O)C(N)CCC/N=C(\N)N[N+](=O)[O-]` (stereo not given), the IC50 in assay [1] is greater than 100 µM. With `[N-]=[N+]=N[C@H]1CNC(C(=O)N[C@H](CCCNC(=N)N[N+](=O)[O-])C(N)=O)C1` (single isomer, unassigned), the IC50 in assay [1] is greater than 100 µM; in assay [2], less than 100 µM. As to `N=C(NCCC[C@@H](NC(=O)[C@H]1CC(N)CN1)C(N)=O)N[N+](=O)[O-]` (single isomer, unassigned; trans), the IC50 in assay [1] was greater than 100 µM; in assay [2], less than 100 µM.

With `N=C(NCCC[C@H](NC(=O)C1C[C@H](N)CN1)C(N)=O)N[N+](=O)[O-]` (single isomer, unassigned), in assay [1], the IC50 was greater than 100 µM. Regarding `[N-]=[N+]=N[C@@H]1CN[C@@H](C(=O)C[C@@H](CCC/N=C(\N)N[N+](=O)[O-])C(N)=O)C1`, the IC50 is greater than 100 µM in assay [1] and less than 100 µM in assay [2]. The compound `[N-]=[N+]=NC1CN[C@@H](C(=O)N[C@H](CCCNC(=N)N[N+](=O)[O-])C(N)=O)C1` (single isomer, unassigned; cis) yielded an IC50 in assay [1] greater than 100 µM. For `NC(=O)[C@@H]1C[C@@H](NC(=O)C(F)(F)F)CN1C(=O)[C@@H](N)CCC/N=C(\N)N[N+](=O)[O-]`, the IC50 in assay [1] is greater than 100 µM; in assay [4], roughly 100 µM.

For `N=C(NCCC[C@H](N)C(=O)N1CC(NC(=O)C(F)(F)F)C[C@@H]1C(N)=O)N[N+](=O)[O-]` (single isomer, unassigned; trans), in assay [1], the IC50 was greater than 100 µM. Same read-out and setting: the figure for `NC(=O)[C@H]1CC(NC(=O)C(F)(F)F)CN1C(=O)[C@H](N)CCC/N=C(/N)N[N+](=O)[O-]` (single isomer, unassigned; trans) is greater than 100 µM; for `[N-]=[N+]=N[C@H]1CN[C@@H](C(=O)C[C@@H](CCC/N=C(\N)N[N+](=O)[O-])C(N)=O)C1` it is greater than 100 µM. `N=C(NCCC[C@@H](N)C(=O)N[C@H]1CNC(C(N)=O)C1)N[N+](=O)[O-]` (single isomer, unassigned) came in with an Activity in assay [3] of 97%. In assay [1], `N=C(NCCC[C@@H](NC(=O)C1C[C@H](N)CN1)C(N)=O)N[N+](=O)[O-]` (single isomer, unassigned) gave an IC50 greater than 100 µM. In the case of `N=C(NCCC[C@H](NC(=O)[C@H]1CC(N)CN1)C(N)=O)N[N+](=O)[O-]` (single isomer, unassigned; trans), the IC50 in assay [1] was greater than 100 µM; in assay [2] it was less than 100 µM. In assay [3], `NC(=O)[C@@H]1C[C@H](NC(=O)[C@H](N)CCC/N=C(\N)N[N+](=O)[O-])CN1` yielded an Activity of 96%. As for `N=C(NCCC[C@H](N)C(=O)N[C@H]1CNC(C(N)=O)C1)N[N+](=O)[O-]` (single isomer, unassigned), the Activity in assay [3] stood at 94%. In turn, `N=C(NCCC[C@@H](N)C(=O)N1CC(N)C[C@@H]1C(N)=O)N[N+](=O)[O-]` (single isomer, unassigned; trans) came in with an IC50 in assay [1] greater than 100 µM.

In assay [1], `[N-]=[N+]=N[C@@H]1CNC(C(=O)N[C@H](CCCNC(=N)N[N+](=O)[O-])C(N)=O)C1` (single isomer, unassigned) displayed an IC50 greater than 100 µM. Still for that read-out and setting: the figure for `[N-]=[N+]=N[C@@H]1CNC(C(=O)N[C@@H](CCC/N=C(\N)N[N+](=O)[O-])C(N)=O)C1` (single isomer, unassigned) is greater than 100 µM. Regarding `NC(=O)[C@@H]1C[C@@H](NC(=O)[C@H](N)CCC/N=C(\N)N[N+](=O)[O-])CN1`, the Activity in assay [3] was determined as 97%. In turn, `NC(=O)[C@@H]1C[C@@H](N)CN1C(=O)[C@H](N)CCC/N=C(\N)N[N+](=O)[O-]` came in with an IC50 in assay [1] greater than 100 µM. Same read-out and setting: to `N=C(NCCC[C@H](NC(=O)C1C[C@@H](N)CN1)C(N)=O)N[N+](=O)[O-]` (single isomer, unassigned) belongs greater than 100 µM. `N=C(NCCC[C@@H](N)C(=O)NC1CNC(C(N)=O)C1)N[N+](=O)[O-]` (single isomer, unassigned) came in with an Activity in assay [3] of 96%. `NC(=O)[C@@H]1C[C@H](N)CN1C(=O)[C@@H](N)CCC/N=C(\N)N[N+](=O)[O-]`: the concentration for half-maximal inhibition (IC50) in assay [1] is greater than 100 µM. On the same count and under the same terms, the figure for `N=C(NCCC[C@H](N)C(=O)N1CC(NC(=O)C(F)(F)F)C[C@@H]1C(N)=O)N[N+](=O)[O-]` (single isomer, unassigned; cis) is greater than 100 µM; for `N=C(NCCC[C@@H](N)C(=O)N1CC(NC(=O)C(F)(F)F)C[C@@H]1C(N)=O)N[N+](=O)[O-]` (single isomer, unassigned; cis) it is greater than 100 µM; for `N=C(NCCC[C@H](N)C(=O)N1CC(N)C[C@@H]1C(N)=O)N[N+](=O)[O-]` (single isomer, unassigned; cis) it is greater than 100 µM. On to `N=C(NCCC[C@@H](NC(=O)C1C[C@@H](N)CN1)C(N)=O)N[N+](=O)[O-]` (single isomer, unassigned), for which, in assay [1], the IC50 was greater than 100 µM. Still for that read-out and setting: to `NC(=O)[C@@H]1C[C@H](NC(=O)C(F)(F)F)CN1C(=O)[C@H](N)CCC/N=C(\N)N[N+](=O)[O-]` belongs greater than 100 µM; to `NC(=O)[C@@H]1C[C@@H](NC(=O)C(F)(F)F)CN1C(=O)[C@H](N)CCC/N=C(\N)N[N+](=O)[O-]`, greater than 100 µM.

In assay [1], `NC(=O)[C@@H]1C[C@H](N)CN1C(=O)[C@H](N)CCC/N=C(\N)N[N+](=O)[O-]` displayed an IC50 greater than 100 µM.

For `N=C(NCCC[C@@H](NC(=O)[C@H]1CC(N)CN1)C(N)=O)N[N+](=O)[O-]` (single isomer, unassigned; cis), the IC50 in assay [1] is greater than 100 µM; in assay [2], less than 100 µM. For the compound `NC(=O)[C@@H]1C[C@H](NC(=O)C(F)(F)F)CN1C(=O)[C@@H](N)CCC/N=C(\N)N[N+](=O)[O-]`, the IC50 in assay [1] is greater than 100 µM.
